Measurements as given in publication PMC4390023 (The British journal of nutrition, 2013).
Entries after “also recorded” stand apart in the source; their conditions may differ.

Key:
[1] = high doses given to dams; not to the extent of retinoic acid alone; cited from earlier work
RARα = conditions: cited from earlier work
RARγ = conditions: cited from earlier work
RARβ = conditions: cited from earlier work
[2] = Study 1 tissue and serum ROH, αR and DR by HPLC; format: in vivo, rat; conditions: for Lung ROH concentration / Spleen ROH concentration: rats, 50 nmol/d oral, 5 weeks, mean, n 10
Study 1 growth assay = format: in vivo, rat; conditions: for Area-under-the growth curve, difference from control / Bioactivity from area-under-the growth curve, % of retinol / Bioactivity from final body weight, % of retinol / Final body weight / Area-under-the growth curve: rats, 50 nmol/d for 5 weeks; for Bioactivity from area-under-the growth curve, % of retinol: control subtracted, relative to retinol group; for Bioactivity from final body weight, % of retinol: difference from control relative to retinol group; for Final body weight / Area-under-the growth curve: mean, n 10; for Area-under-the growth curve: trapezoidal; for Bioactivity compared with retinol: from body weights and area-under-the-response curves, equimolar 50 nmol/d
Method in brief: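 Weanling (21-d) male Sprague Dawley rats (n 40) were fed a vitamin A-deficient diet and weighed daily. At week 9 they were split into four weight-matched groups (n 10) and given 50 nmol/d oral retinoid acetate in 100 µl cottonseed oil, or vehicle alone. Rats were killed 5 weeks after dosing began. Body-weight AUC was by trapezoidal approximation, and bioactivity from ending weights versus the retinol group. ANOVA; means (SD).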

[3] = Study 3 toxicity study: serum chemistry panel and liver histology; format: in vivo, rat; conditions: 3.5 µmol/d for 21 d; for Hepatotoxicity: rats killed 1, 8 and 15 d after the last dose
[4] = given intraperitoneally; cited from earlier work
[5] = Study 3 retinol and α-retinol in liver, kidney and serum after the final dose; format: in vivo, rat; conditions: for Liver αR: 3.5 µmol/day for 21 days, n 5
[6] = rats maintained on DR; cited from earlier work
[7] = cited from earlier work; for Estimates of bioactivity in rats, that of ROH: ref estimates of the 1950's
retinol transporter = conditions: cited from earlier work
[8] = in vitro and in vivo models; cited from earlier work
[9] = Study 2 interaction study: graded αR with 70 nmol ROH/d, serum and liver; format: in vivo, rat; conditions: for Liver αR / Total dose liver retention: 3 weeks
Method in brief: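 Each received oral daily 70 nmol reference retinoid plus 0, 17.5, 35 or 70 nmol test retinoid (as acetate) in 100 µl cottonseed oil. Rats were killed after 3 weeks. Serum and saponified liver were run on isocratic C18 HPLC-UV in acetonitrile:water 87.5:12.5 with 10 mM ammonium acetate. ANOVA; means (SD).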

apo-RBP = conditions: cited from earlier work

CC(=O)OC/C=C(C)/C=C/C=C(C)/C=C/C1=C(C)C=CCC1(C)C [3,4-didehydroretinyl acetate]
Terata in fetuses [1]: caused terata in fetuses

CC1=C(/C=C/C(C)=C/C=C/C(C)=C/C(=O)O)C(C)(C)CC=C1 [3,4-Didehydroretinoic acid]
Affinity for RARα (RARα): same affinity as retinoic acid
Affinity for RARγ (RARγ): same affinity as retinoic acid
Affinity for RARβ (RARβ): same affinity as retinoic acid

CC1=C(/C=C/C(C)=C/C=C/C(C)=C/CO)C(C)(C)CCC1 [Retinol, retinol, reference compound]
Kidney ROH relative to liver ROH ([2]; study 1): 7 times
Liver reserves, times less than deficiency cut-off (<70 nmol ROH/g liver) ([2]; study 1, ROH group): 14 times
Area-under-the growth curve, difference from control (Study 1 growth assay): 787
Bioactivity from area-under-the growth curve, % of retinol (Study 1 growth assay): 100%
Bioactivity from final body weight, % of retinol (Study 1 growth assay): 100%
Final body weight (Study 1 growth assay): 546 g
Area-under-the growth curve (Study 1 growth assay): 1654 g·days

CC(=O)OC/C=C(C)/C=C/C=C(C)/C=C/C1C(C)=CCCC1(C)C (stereo not drawn) [α-retinyl acetate]
Hepatotoxicity [3]: No hepatic toxicity was observed; also recorded: No hepatotoxicity was noted
Growth of hamsters [4]: sustains growth of hamsters
Liver αR ([5]; day 1 after final dose): 2300 nmol/g
Liver αR ([5]; day 8 after final dose): 1750 nmol/g
Liver αR ([5]; day 15 after final dose): 1770 nmol/g

CC1=C(/C=C/C(C)=C/C=C/C(C)=C/CO)C(C)(C)CC=C1 [3,4-Didehydroretinol, 3,4-didehydroretinol]
Retina integrity [6]: normal retina integrity
Biological activity compared with ROH [7]: 40%
Estimates of bioactivity in rats, that of ROH [7]: 40%
Rate of carriage by the retinol transporter from the intestine (retinol transporter): at the same rate as ROH
Lung ROH concentration [2]: not detected
Spleen ROH concentration [2]: not detected
Serum DR in DR-dosed rats, times less than serum ROH in ROH-dosed rats ([2]; study 1): 2.6 times
Bioactivity compared with retinol (Study 1 growth assay): 120–130%
Area-under-the growth curve, difference from control (Study 1 growth assay): 1000
Bioactivity from area-under-the growth curve, % of retinol (Study 1 growth assay): 127%
Bioactivity from final body weight, % of retinol (Study 1 growth assay): 119%
Final body weight (Study 1 growth assay): 560 g
Area-under-the growth curve (Study 1 growth assay): 1867 g·days

CC1=CCCC(C)(C)C1/C=C/C(C)=C/C=C/C(C)=C/CO (stereo not drawn) [α-Retinol, α-retinol]
Induction of signs of hypervitaminosis A [8]: very effective at inducing signs of hypervitaminosis A
Activity relative to retinol (ROH), growth-promoting activity in rats [7]: 2.1%
Bioactivity [7]: 2.6%
Biopotency versus US Pharmacopeia Vitamin A Reference Standard ([7]; rat growth and liver storage bioassays): approximately 2%
Estimates of bioactivity in rats, that of ROH [7]: 2%
Biopotency of all-trans-retinyl acetate ([7]; ref previous reports): 2%
Liver αR ([9]; 17.5 nmol αR/d + 70 nmol ROH/d): 262 (SD 34) nmol/liver
Total dose liver retention ([9]; 17.5 nmol αR/d + 70 nmol ROH/d): 71.3%
Liver αR ([9]; 35 nmol αR/d + 70 nmol ROH/d): 449 (SD 23) nmol/liver
Total dose liver retention ([9]; 35 nmol αR/d + 70 nmol ROH/d): 61.1%
Liver αR ([9]; 70 nmol αR/d + 70 nmol ROH/d): 893 (SD 138) nmol/liver
Total dose liver retention ([9]; 70 nmol αR/d + 70 nmol ROH/d): 60.7%
Serum αR ([9]; study 2, 17.5-70 nmol αR/d + 70 nmol ROH/d): undetectable
Cumulative αR doses recovered in the liver ([9]; study 2, with 70 nmol ROH/d): 61–71%
Toxicity compared with control rats [3]: No toxicity was evident
Hepatotoxicity [3]: no hepatotoxicity occurred
Stellate cell hypertrophy ([3]; liver sections, hematoxylin and eosin): No stellate cell hypertrophy was detected
Lung ROH concentration [2]: not detected
Spleen ROH concentration [2]: not detected
Cumulative αR doses recovered in the liver ([2]; study 1, ROH not made available): 0.3%
Serum ROH concentration ([2]; study 1, rats fed 50 nmol/d): ≤ 0.10 µmol/L
Growth rate relative to ROH (Study 1 growth assay; classic growth assay, 50 nmol/d): about 50%
Bioactivity compared with retinol (Study 1 growth assay): 40–50%
Area-under-the growth curve, difference from control (Study 1 growth assay): 298
Final body weight (Study 1 growth assay): 508 g
Area-under-the growth curve (Study 1 growth assay): 1165 g·days
α-Retinyl esters circulating in the blood, share of total retinol ([5]; at αR concentrations >1.7 µmol/g liver): > 10%
Binding in vitro with apo-RBP (apo-RBP): failed to bind

CC(=O)OC/C=C(C)/C=C/C=C(C)/C=C/C1=C(C)CCCC1(C)C [retinyl acetate, reference compound]
Terata in fetuses [1]: caused terata in fetuses
